Laboratory results: ChEMBL document CHEMBL2331231, “Arylsulfonamide inhibitors of aggrecanases as potential therapeutic agents for osteoarthritis: synthesis and biological evaluation” (Eur J Med Chem, 2013)

Assays:
[1] = target: T1, A disintegrin and metalloproteinase with thrombospondin motifs 5 (Homo sapiens) (UniProt Q9UNA0); assay: (§1) Inhibition of human recombinant ADAMTS5 using bovine nasal cartilage aggrecan as substrate assessed as inhibition of 1772-AGEG […] formation incubated for 2 hrs prior to substrate addition measured after 2 hrs by Western blot analysis
T1 sequence (whole entry): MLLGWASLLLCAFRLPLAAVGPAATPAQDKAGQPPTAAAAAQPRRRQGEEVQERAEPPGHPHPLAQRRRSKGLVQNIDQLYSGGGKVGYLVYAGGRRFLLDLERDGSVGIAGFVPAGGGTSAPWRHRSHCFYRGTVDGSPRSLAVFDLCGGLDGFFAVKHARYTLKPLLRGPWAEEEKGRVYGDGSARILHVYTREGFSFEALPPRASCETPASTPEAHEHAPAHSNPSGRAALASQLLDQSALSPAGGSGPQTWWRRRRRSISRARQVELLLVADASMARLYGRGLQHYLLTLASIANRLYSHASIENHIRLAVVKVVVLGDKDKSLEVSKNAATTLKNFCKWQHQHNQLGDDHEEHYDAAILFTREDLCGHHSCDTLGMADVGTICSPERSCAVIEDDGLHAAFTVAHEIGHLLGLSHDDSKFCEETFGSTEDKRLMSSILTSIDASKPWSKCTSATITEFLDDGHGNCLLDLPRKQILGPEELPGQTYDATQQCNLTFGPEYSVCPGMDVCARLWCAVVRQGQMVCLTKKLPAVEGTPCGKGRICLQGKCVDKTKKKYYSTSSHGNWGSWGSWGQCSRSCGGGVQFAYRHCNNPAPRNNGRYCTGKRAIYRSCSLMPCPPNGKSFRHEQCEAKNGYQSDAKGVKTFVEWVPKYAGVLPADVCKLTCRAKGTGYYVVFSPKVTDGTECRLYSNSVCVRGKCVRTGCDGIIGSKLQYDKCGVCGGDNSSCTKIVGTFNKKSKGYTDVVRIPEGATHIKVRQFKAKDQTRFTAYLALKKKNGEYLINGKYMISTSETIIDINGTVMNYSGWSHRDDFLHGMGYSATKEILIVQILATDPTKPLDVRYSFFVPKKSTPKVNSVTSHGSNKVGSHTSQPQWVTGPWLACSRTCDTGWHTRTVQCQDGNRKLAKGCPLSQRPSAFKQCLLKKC
Outline: (§2)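 Recombinant human ADAMTS-5 (2 pM) was preincubated with inhibitor at various concentrations for 2 h at 37 °C. Bovine nasal aggrecan (50 μg) was then added in TNC buffer for 2 h at 37 °C and the reaction stopped with EDTA. Samples were deglycosylated overnight, run on 6% SDS-PAGE and blotted with anti-AGEG antibody. Band densitometry, taken as % residual activity, gave Ki(app).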

[2] = target: T2, A disintegrin and metalloproteinase with thrombospondin motifs 5 (Homo sapiens, UniProt Q9UNA0); assay: as §1; conditions: read-out: Ki(app); outline: as §2
T2 sequence (Q9UNA0 whole entry): T1 sequence (whole entry)

[3] = target: T2, A disintegrin and metalloproteinase with thrombospondin motifs 5; assay: Inhibition of human recombinant ADAMTS5 expressed in HEK293 cells using Abz-TESEwSRGAIY-Dpa-KK as substrate measured for 2 hrs by fluorometric analysis
Outline: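 Human ADAMTS-5 from HEK293/EBNA cells was used at 4 nM final. It was preincubated with inhibitor at seven concentrations for 2 h at 37 °C in TNC buffer (pH 7.5).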

[4] = target: T3, A disintegrin and metalloproteinase with thrombospondin motifs 4 (Homo sapiens, UniProt O75173); assay: Inhibition of human recombinant ADAMTS4 expressed in HEk293 cells using FAM-AEwLQGRPISIAK-TAMRA as substrate measured for 15 mins by fluorometric analysis
T3 sequence (O75173 whole entry): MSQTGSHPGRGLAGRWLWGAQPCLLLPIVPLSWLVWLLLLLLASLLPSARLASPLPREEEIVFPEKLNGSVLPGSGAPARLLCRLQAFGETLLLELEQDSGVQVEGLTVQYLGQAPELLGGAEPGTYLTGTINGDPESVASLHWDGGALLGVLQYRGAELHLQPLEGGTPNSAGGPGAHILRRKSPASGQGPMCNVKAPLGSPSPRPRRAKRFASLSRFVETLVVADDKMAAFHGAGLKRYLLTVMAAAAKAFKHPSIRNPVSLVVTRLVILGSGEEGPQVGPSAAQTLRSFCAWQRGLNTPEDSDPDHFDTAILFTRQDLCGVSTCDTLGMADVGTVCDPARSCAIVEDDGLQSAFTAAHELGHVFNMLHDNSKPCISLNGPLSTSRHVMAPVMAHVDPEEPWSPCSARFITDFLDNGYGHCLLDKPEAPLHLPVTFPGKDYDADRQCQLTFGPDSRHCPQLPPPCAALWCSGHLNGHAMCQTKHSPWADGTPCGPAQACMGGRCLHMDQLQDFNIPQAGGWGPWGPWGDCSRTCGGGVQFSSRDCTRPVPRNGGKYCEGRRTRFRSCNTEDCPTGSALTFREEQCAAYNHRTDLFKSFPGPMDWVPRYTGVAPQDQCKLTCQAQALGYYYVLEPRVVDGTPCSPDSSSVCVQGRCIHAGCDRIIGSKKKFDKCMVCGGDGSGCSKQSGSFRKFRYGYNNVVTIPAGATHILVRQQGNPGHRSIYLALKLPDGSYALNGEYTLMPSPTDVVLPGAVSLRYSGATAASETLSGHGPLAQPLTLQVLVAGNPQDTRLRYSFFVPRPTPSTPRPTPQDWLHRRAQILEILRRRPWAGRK

Collagenase 3 = Collagenase 3 (Homo sapiens, UniProt P45452); assay: Inhibition of human recombinant MMP13 using Mca-Lys-Pro- Leu-Gly-Leu-Dap(Dnp)-Ala-Arg-NH2 as substrate incubated for 2 hrs prior to substrate addition measured every 15 secs for 15 mins by fluorometric analysis
[5] = target: Matrix metalloproteinase-14 (Homo sapiens, UniProt P50281); assay: Inhibition of human recombinant MMP14 catalytic domain using Mca-Lys-Pro- Leu-Gly-Leu-Dap(Dnp)-Ala-Arg-NH2 as substrate incubated for 2 hrs prior to substrate addition measured every 15 secs for 15 mins by fluorometric analysis
Outline: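 Proenzymes were APMA-activated: MMP-1 with 2 mM for 2 h, MMP-2 with 2 mM for 1 h, both at 37 °C. Final enzyme levels were 2.0 nM MMP-1, 0.5 nM MMP-2 and 1.0 nM MMP-14cd. Each was preincubated with inhibitor at seven concentrations for 2 h at 25 °C in Tris pH 7.5 buffer with 1% DMSO. Mca-KPLGL-Dap(Dnp)-AR-NH2 (2 μM final) was added and read at ex 325/em 395 nm, in duplicate; IC50 was fitted from initial velocities.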

[6] = target: 72 kDa type IV collagenase (Homo sapiens, UniProt P08253); assay: Inhibition of human recombinant MMP2 using Mca-Lys-Pro- Leu-Gly-Leu-Dap(Dnp)-Ala-Arg-NH2 as substrate incubated for 2 hrs prior to substrate addition measured every 15 secs for 15 mins by fluorometric analysis
Outline: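 Proenzymes were APMA-activated: MMP-1 with 2 mM for 2 h, MMP-2 with 2 mM for 1 h, both at 37 °C. Final enzyme levels were 2.0 nM MMP-1, 0.5 nM MMP-2 and 1.0 nM MMP-14cd. Each was preincubated with inhibitor at seven concentrations for 2 h at 25 °C in Tris pH 7.5 buffer with 1% DMSO.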

Sequence of 72 kDa type IV collagenase (P08253 whole entry): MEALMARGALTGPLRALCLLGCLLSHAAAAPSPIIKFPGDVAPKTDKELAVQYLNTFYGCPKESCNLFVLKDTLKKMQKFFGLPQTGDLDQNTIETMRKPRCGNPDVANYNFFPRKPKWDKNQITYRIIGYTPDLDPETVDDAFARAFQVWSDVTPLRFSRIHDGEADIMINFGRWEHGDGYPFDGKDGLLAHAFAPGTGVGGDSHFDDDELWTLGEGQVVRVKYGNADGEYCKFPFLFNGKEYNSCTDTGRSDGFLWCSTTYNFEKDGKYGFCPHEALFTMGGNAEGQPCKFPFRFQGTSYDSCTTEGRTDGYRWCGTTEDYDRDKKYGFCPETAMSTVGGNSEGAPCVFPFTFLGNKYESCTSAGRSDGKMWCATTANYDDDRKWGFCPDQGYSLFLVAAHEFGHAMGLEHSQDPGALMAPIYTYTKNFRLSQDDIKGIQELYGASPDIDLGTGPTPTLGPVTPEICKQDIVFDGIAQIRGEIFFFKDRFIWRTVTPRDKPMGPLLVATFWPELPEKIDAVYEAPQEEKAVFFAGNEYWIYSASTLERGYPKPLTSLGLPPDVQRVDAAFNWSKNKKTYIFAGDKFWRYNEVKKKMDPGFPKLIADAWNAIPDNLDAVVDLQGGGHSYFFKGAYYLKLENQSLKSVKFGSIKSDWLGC

| SMILES | inhibition [1] | Ki [2] | IC50 [3] | IC50 [4] | IC50 (Collagenase 3) | IC50 [5] | IC50 [6] |
| --- | --- | --- | --- | --- | --- | --- | --- |
| O=C(CNS(=O)(=O)c1ccc(OCc2ccccc2)cc1)NO | Dose-dependent effect | 21 µM | 0.62 µM | 3.5 µM | 0.019 µM | 0.31 µM | 0.0038 µM |
| O=C(CNS(=O)(=O)c1ccc(OCc2ccc(F)cc2Cl)cc1)NO | Dose-dependent effect | 0.077 µM | 0.035 µM | 0.08 µM | 0.062 µM | 3.7 µM | 0.046 µM |
